Source: PubChem (several laboratories)
The list is not random: actives were taken first. Their share in the collection is about 4%.
UPR CHOP act – activators of apoptotic CHOP UPR arm, primary screen, cell-based, CHO-CHOP luciferase reporter, luminescence, uHTS; 0.34% of 330,000 active; activation, % at 10 µM; UPR activation; percent of tunicamycin response over DMSO baseline;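 active = at 10 µM dose, activation of 40% or more, normalized to positive control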;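 note: 100% = tunicamycin at 10 µg/mL and 0% = DMSO alone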
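Dosing – one dose, 10 µM in 0.5% DMSO · System – CHO-CHOP cells, stable luciferase reporter of PERK-eIF2a-CHOP signalling · Input – 500 cells/well · Control set – tunicamycin 10 µg/mL final as positive, DMSO-only wells as negative · Timing – 6 h compound treatment, 37 °C · Measure – % activation vs tunicamycin · Technique – luminescence read with Steady-Glo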
UPR XBP1 act – activators of adaptive XBP1 UPR arm, primary screen, cell-based, CHO-XBP1 luciferase reporter, luminescence, uHTS; IRE1-XBP1 UPR activation; percent of tunicamycin response, DMSO as zero; activation, % at 20 µM; 0.33% of 330,000 active; AID 463104, 2010;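 active = versus positive control, 20 µM dose yields 30% or more activation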;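 note: 100% = tunicamycin at 10 µg/mL and 0% = DMSO only wells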
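Material: CHO cell line with stable XBP1 luciferase reporter; buffer or medium: F12 medium containing 10% fetal bovine serum; compound: single point, 20 µM final compound, 1% DMSO; incubation: 6 h treatment, 37 °C; measured by: glow luminescence from Steady-Glo reagent; evaluation: activation, % of tunicamycin; control set: tunicamycin high, DMSO low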
ABHD5 PLIN5 PPI – ABHD5-PLIN5 interaction inhibitors, primary screen, cell lysate, split luciferase complementation, luminescence; Perilipin-5 (Homo sapiens) + 1-acylglycerol-3-phosphate O-acyltransferase ABHD5 (Homo …; Split G. princeps luciferase complementation, 4 h; inhibition, % at 4 µM; 0.78% of 360,000 active; AID 602281, 2012;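 active = inhibition above the mean inhibition across every tested compound plus 3 SD, cut at about 22% in these data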;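 note: 0% = DMSO only wells and the 100% control is not disclosed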
Mdm2-MdmX inh – inhibitors of human Mdm2-MdmX association, primary screen, cell-based, luminescence, split luciferase, SaOS-2, uHTS; Protein Mdm4 (Homo sapiens) + E3 ubiquitin-protein ligase Mdm2 (Homo sapiens), …; SaOS-2 split-luciferase Mdm2/MdmX complementation; inhibition, % at 8 µM; 3% of 330,000 active;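 active = inhibition of at least 50% at 8 µM in the primary screen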
Target sequence (O15151 whole entry, looked up): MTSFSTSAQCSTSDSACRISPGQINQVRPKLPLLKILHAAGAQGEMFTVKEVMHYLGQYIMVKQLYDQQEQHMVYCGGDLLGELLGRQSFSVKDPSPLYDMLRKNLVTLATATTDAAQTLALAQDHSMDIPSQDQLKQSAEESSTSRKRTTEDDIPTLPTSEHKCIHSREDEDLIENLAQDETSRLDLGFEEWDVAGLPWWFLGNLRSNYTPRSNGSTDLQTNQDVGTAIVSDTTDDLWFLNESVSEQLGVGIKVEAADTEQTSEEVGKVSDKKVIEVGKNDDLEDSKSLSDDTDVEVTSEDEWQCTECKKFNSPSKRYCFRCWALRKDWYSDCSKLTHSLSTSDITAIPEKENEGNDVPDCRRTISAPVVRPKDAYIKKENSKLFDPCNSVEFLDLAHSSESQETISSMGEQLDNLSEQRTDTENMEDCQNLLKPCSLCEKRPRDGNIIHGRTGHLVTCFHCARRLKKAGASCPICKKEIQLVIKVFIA
Target sequence (Q00987 whole entry, looked up): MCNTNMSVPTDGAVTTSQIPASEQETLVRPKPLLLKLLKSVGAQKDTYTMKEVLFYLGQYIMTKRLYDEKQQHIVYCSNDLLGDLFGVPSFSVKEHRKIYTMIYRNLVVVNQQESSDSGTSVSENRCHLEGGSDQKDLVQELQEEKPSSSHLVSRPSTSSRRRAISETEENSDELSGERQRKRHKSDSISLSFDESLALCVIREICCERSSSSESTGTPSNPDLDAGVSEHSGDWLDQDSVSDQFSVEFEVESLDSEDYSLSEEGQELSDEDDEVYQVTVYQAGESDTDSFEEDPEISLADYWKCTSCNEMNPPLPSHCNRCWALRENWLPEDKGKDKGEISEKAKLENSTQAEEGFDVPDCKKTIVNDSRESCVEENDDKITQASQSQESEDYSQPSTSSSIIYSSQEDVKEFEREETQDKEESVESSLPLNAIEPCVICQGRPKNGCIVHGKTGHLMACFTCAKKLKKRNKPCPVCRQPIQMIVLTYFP
Granule exo inh – LAMP-1 surface exposure blockers, TALL-104 cells – cell-based, flow cytometry, MLPCN library, primary screen. TALL-104 LAMP-1 surface exposure; cells stimulated with thapsigargin and PMA. inhibition, % at 10 µM. 0.66% of 360,000 active;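 active = inhibition above about 55%, limit read from the data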
UPR CHOP confirm – activators of apoptotic CHOP UPR arm, confirmation, cell-based, CHO-CHOP luciferase reporter, single concentration; 64% of 1,000 active; shares compounds with UPR CHOP act; AID 463112, 2010; activation, % at 10 µM; CHO-CHOP cells, CHOP-luciferase reporter luminescence; percent of tunicamycin response, DMSO as zero; in the data active = activation above about 33%;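 note: 0% = DMSO wells and 100% = tunicamycin 10 µg/mL wells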
Starred values were filed as active, the others as inactive; · = no result shown.

SMILES	UPR CHOP act	UPR XBP1 act	ABHD5 PLIN5 PPI	Mdm2-MdmX inh	Granule exo inh	UPR CHOP confirm
O=C1C=C(N2CCCCC2)c2ccccc2C1=O	76.2*	10.4	-8.6	42.3	55.2	24.7
Cn1nc([N+](=O)[O-])c(C(C#N)c2ccccn2)c(Cl)c1=O (centres undefined)	73.2*	-4.2	14.2	22.8	-1.5	49.0*
S=C(Nc1ccccc1)c1ccccn1	116.7*	29.3	-0.9	-29.3	0.0	148.8*
Cc1nn(CC2CC2)c(=O)n1-c1ccccc1	47.7*	1.1	-1.2	17.1	10.6	-1.1
CCOC(=O)c1cnc(-n2nc(C)cc2C)nc1NC(C)c1ccccc1 (centres undefined)	73.1*	29.6	-2.8	23.0	29.6	29.1
C=CCN=c1scc(-c2ccco2)n1/N=C/c1ccc(O)c(O)c1O	161.1*	2.8	-8.6	9.7	4.5	63.5*
Cc1cc(C(=O)CCl)c(C)n1-c1cccc(S(=O)(=O)N2CCOCC2)c1	206.9*	-5.0	·	45.4	·	63.5*
Cc1ccc(NC(=O)CCn2cccc2)cc1C	2.2	1.8	3.5	2.9	-4.5	·
Cc1ccccc1NC(=O)c1ccccc1NC(=O)c1cccs1	-1.0	1.0	0.0	15.9	-10.2	·
CC(=O)NC1C(=O)N(CCN2CCOCC2)c2ccc(F)cc21 (centres undefined)	2.2	-0.9	-0.1	3.8	-7.1	·
COc1ccc(/C=C\c2nc(=O)c3ccccc3o2)cc1	57.1*	6.6	3.9	-42.1	0.3	120.6*
CCCOc1ccc(Br)cc1CSC(=N)N	4.9	0.8	6.5	34.4	6.1	·
CC(=O)N1CCc2cc(S(=O)(=O)NCCCN3CCN(Cc4ccccc4)CC3)ccc21	-0.5	-2.6	2.2	6.9	9.0	·
CCNC(=S)N1CCN(S(=O)(=O)c2ccc(C)cc2)CC1	0.1	1.7	4.7	6.1	-3.3	·
CCN(CC)CCCN(Cc1cc2cc(OC)ccc2[nH]c1=O)C(=O)Nc1ccccc1	-2.0	0.8	·	-17.6	·	·
CCn1c(/C=C/c2ccc(O)cc2)nc2ccccc2c1=O	1.2	4.0	1.8	14.5	-5.7	·
COc1cccc2c1C(=N)c1c(O)c3c(c(O)c1C2=O)CC(O)(C(C)=O)CC3OC1CC(N)C(O)C(C)O1 (centres undefined)	·	·	11.5	·	-12.4	·
COc1ccc(NS(=O)(=O)c2cc(S(C)(=O)=O)ccc2C)cc1	0.2	-2.8	5.9	8.1	12.5	·
CCOC(=O)c1cnc(-n2nc(C)cc2C)nc1NCc1ccccc1	73.7*	19.2	-2.2	17.4	6.7	25.3
Cn1cncc1C#Cc1c(C=O)n(C)c2ccccc12	2.9	0.4	12.9	32.0	-10.1	·
C/C(CCc1oc2c(Br)cc(Br)cc2c1-c1ccc(C)o1)=N\O	88.8*	7.1	7.2	13.9	82.7*	-1.7
CC(C)=CCc1c(O)ccc2c1OC(c1ccc(O)c(O)c1)CC2=O (centres undefined)	68.7*	15.2	-2.4	7.3	23.6	27.1
COc1ccccc1N(CC(=O)Nc1ccc2c(c1)OCCO2)S(C)(=O)=O	0.0	-3.9	-0.8	27.1	5.4	·
CCOc1cccc2cc(-c3csc(NC(=O)CCC(=O)N4CCC(C)CC4)n3)c(=O)oc12	95.2*	36.7*	-0.8	31.9	-2.8	16.3
O=C(Cc1ccc(F)cc1)NC1CCSC1=O (centres undefined)	40.9*	1.9	1.1	26.7	3.2	-1.7
SMILES	UPR CHOP act	UPR XBP1 act	ABHD5 PLIN5 PPI	Mdm2-MdmX inh	Granule exo inh	UPR CHOP confirm
CCOc1cc(/C=C2/C(=O)ON=C2C)ccc1OCc1ccccc1F	112.0*	16.4	7.8	23.5	77.9*	67.5*
COc1ccc(C2OC34CCCCC3C(C#N)(C#N)C2(C#N)C(=N)O4)cc1 (centres undefined)	53.8*	-7.1	-1.6	-6.8	-2.4	35.0*
C=CCn1c(SCC(=O)c2ccc(O)c(O)c2)nnc1-c1cccc(Cl)c1	64.0*	11.3	-0.2	15.5	12.9	3.0
CCCS(=O)(=O)c1c(S(=O)(=O)CCC)c2c(N)cccn2c1C(=O)c1ccc(OC)cc1	55.0*	-4.0	9.7	-19.0	1.9	0.4
Cc1n[nH]c(=O)c2c1nnn2Cc1ccccc1Cl	0.2	-2.5	-0.3	1.2	-0.7	·
c1cncc(-c2nc(NCc3cccs3)c3ccccc3n2)c1	-1.0	2.0	-1.6	3.9	8.3	·
CCCn1c(N)c(C(=O)CSc2n[nH]c(-c3ccccc3F)n2)c(=O)n(C)c1=O	-2.2	1.2	11.0	-31.2	17.9	·
Oc1ccc(-c2csc(-c3ccccc3)n2)cc1O	143.5*	13.2	-3.0	10.9	-2.9	52.5*
CCCCn1c(N)c(N(CCOC)C(=O)CCNC(=O)c2ccccc2Cl)c(=O)[nH]c1=O	-0.1	-4.8	-3.5	-13.7	-3.9	·
C=CCn1c(C)c(C(C)=O)cc(NC(=O)c2ccccc2)c1=O	0.0	-0.5	-0.6	16.0	-0.3	·
COc1cc(/C=N/NC(N)=S)cc(Br)c1OCc1ccccc1F	51.5*	25.7	-15.7	44.1	2.3	11.6
Cn1c(SCC(=O)NCC2CCCO2)ncc(C(=O)Nc2ccc(Cl)cc2)c1=O (centres undefined)	158.0*	4.9	-4.6	-15.7	0.1	137.6*
CCOc1cc(/C=C2/C(=O)ON=C2C)ccc1OCc1ccccc1	58.1*	3.0	·	16.7	·	4.8
O=C1COc2ccc(C(=O)CCl)cc2N1	148.4*	-6.0	6.3	19.0	-3.8	-6.7
C=CC[C@H](CC(=O)N(CCO)Cc1ccccc1)C(=O)N[C@@H](COC(=O)[C@H](CC=C)CC(=O)OC(C)(C)C)Cc1c[nH]c2ccccc12	6.1	3.2	-2.1	22.8	-0.2	·
O=C(NC1CCCC(C(F)(F)F)C1)c1ccc([N+](=O)[O-])o1 (centres undefined)	64.0*	9.3	-1.0	41.0	15.3	11.9
O=C(C(c1ccccc1)N1CCOCC1)N1CCOCC1 (centres undefined)	-2.8	-2.5	-3.9	-0.1	-0.6	·
CN(C)C(=S)N=Nc1[nH]c2ccccc2c1O	465.7*	7.0	·	31.3	·	341.1*
CCOc1ccc(C(=O)O/N=C(\N)c2ccccn2)cc1OCC	-0.6	-1.1	4.8	48.0	-1.0	·
c1ccc(CSC2=NNC(c3ccccn3)S2)cc1 (centres undefined)	240.3*	9.5	-8.7	40.8	-2.2	312.8*
Cc1cc(NC(=O)CSc2nc3ccccc3c(=O)n2Cc2ccccc2)no1	0.1	-1.7	-9.4	6.4	0.9	·
COc1cccc(C2C(C(=O)c3ccc(C)o3)=C(O)C(=O)N2CCN2CCOCC2)c1OC (centres undefined)	-0.4	-0.9	3.9	19.1	4.5	·
